# Screening results as filed in PubChem.
# Shown are actives, neighbours in structure and some others; about 6.9% of the full set was active somewhere.
# FAK blocker = blocks human focal adhesion kinase activity; inhibition, %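 (tested at 7 µM)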; biochemical FAK kinase activity assay; 97,000 compounds, 0.84% hits; AID 727; in the data active means inhibition above about 19%;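 further: 0% = DMSO and 100% = reference compound high control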
# PostGolgi ctrl = growth of the yeast control strain, post-Golgi counter-screen; efflux-deficient yeast background strain, growth absorbance A615, 16 h; 98,000 compounds, 5% hits; AID 738; inhibition, % at 10 µM
# PostGolgi yeast = growth inhibition of a yeast mutant, post-Golgi transport screen; post-Golgi transport phenotypic cell assay; inhibition, % at 10 µM; 98,000 compounds, 0.9% hits; AID 739;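 further: yeast cells grown in 1536-well plates; yeast grown about 18 h at 30C before absorbance read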
# PTK2B oligo ant = antagonists of human Pyk2 oligomerization; Q14289; Q293 cells, Pyk2 FERM NanoBiT luminescence; active compounds read low; 99,000 compounds, 0.83% hits; z-score (the deposit names both 25 µM and 10 µM);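 active means Z-score of -3 or lower, scaled per plate to the spread of control and sample wells; inactive means z-score above -3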;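 further: negative z-score means lost luminescence so less FERM oligomerization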
# Target sequence (Q14289 whole entry, looked up): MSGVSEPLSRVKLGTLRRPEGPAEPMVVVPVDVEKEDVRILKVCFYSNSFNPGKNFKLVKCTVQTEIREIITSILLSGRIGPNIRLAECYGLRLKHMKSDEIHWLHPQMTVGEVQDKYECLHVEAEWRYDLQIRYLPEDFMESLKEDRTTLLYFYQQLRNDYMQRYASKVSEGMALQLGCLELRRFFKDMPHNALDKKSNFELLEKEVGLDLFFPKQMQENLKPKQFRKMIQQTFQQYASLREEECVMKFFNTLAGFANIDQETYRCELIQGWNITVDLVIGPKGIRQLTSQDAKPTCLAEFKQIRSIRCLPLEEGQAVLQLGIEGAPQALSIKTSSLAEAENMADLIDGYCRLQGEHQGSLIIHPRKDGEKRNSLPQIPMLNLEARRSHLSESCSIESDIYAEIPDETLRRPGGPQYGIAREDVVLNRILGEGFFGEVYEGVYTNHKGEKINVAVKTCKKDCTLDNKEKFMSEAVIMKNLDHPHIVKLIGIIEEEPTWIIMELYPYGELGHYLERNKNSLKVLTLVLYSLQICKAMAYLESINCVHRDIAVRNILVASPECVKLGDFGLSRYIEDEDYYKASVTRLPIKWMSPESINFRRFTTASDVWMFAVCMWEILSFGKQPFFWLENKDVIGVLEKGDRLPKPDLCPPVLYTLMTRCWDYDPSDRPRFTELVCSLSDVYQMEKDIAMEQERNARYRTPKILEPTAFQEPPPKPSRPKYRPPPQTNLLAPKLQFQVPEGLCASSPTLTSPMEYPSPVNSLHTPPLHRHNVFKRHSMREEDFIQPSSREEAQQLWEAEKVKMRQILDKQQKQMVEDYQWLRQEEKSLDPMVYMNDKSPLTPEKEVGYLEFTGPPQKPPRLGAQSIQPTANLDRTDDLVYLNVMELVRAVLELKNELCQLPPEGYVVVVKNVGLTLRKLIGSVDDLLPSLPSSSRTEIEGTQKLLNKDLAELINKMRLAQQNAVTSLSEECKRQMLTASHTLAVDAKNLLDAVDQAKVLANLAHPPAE
# Calb biofilm kill = kills Candida albicans biofilms; AID 834; C. albicans biofilm + clotrimazole, Alamar Blue; 85,000 compounds, 0.14% hits; inhibition, % at 6 µM;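 active means inhibition above 20%; inactive means inhibition below 20%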;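 further: preformed 24 hr biofilms exposed to compound for 48 hr; 0% = biofilm without compound and 100% = blank killed by clotrimazole plus chlorhexidine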
# Ecoli tolC = growth inhibitors of E. coli BW25113 tolC mutant. OD615. growth inhibition, % at 10 µM (by protocol). 65,000 compounds, 2.2% hits. AID 573;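 active means growth inhibition at or above a cutoff equal to the mean over every tested compound plus 3 SD, cut at about 60% in these data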;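 further: growth measured after 20 h incubation at 37 °C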
#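 Test system: tolC-deleted E. coli BW25113; medium: LB with kanamycin 50 µg/mL; compound: single-point testing at 10 µM; incubation: 20 h compound exposure of bacteria at 37 °C; signal: OD at 615 nm; evaluation: growth inhibition in percent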
# Starred values were filed as active, the others as inactive; . = no result given. Unless noted, no stated cut-off is given here; in the data, active means inhibition above about 30%; inactive means the rest.
SMILES,FAK blocker,PostGolgi ctrl,PostGolgi yeast,PTK2B oligo ant,Calb biofilm kill,Ecoli tolC
Cc1sc(-c2ccncc2)nc1OC(=O)c1cc(Cl)cc(Cl)c1,-2,32*,-3,1.4,3,.
COc1ccc(NC(=O)c2oc3ccccc3c2NC(=O)c2ccco2)cc1,-2,-4,2,-3*,2,40
CCN(CC)c1ccc(NC(=O)CN2CCN(CC(=O)Nc3ccc(F)cc3)CC2)cc1,.,1,2,1.5,-1,-6
N#C/C(=C\c1cccs1)Sc1nc2ccccc2s1,1,35*,-6,-0.12,3,70*
CCCC(c1nnnn1CS(=O)(=O)c1ccc(C)cc1)N1CCN(c2ccccc2)CC1 (stereo unspecified),2,31*,-8,-0.62,6,6
CCOc1ccc(C(OC(=O)c2ccco2)C(=O)NCc2ccc(C)cc2)cc1 (stereo unspecified),-3,11,2,-0.33,10,.
O=C(Cn1ncc2c(=O)oc3ccccc3c21)N1CCc2ccccc2C1,.,-16,-1,.,22*,1
O=C(CCc1nc(-c2ccccc2F)no1)Nc1ccc(Oc2ccccc2)cc1,1,34*,-8,-0.89,2,81*
CCn1c(CNC(=O)c2cccs2)nnc1SCC(=O)NCCc1ccccc1,-2,31*,3,0.63,12,-9
N#Cc1c(=O)c2nc(NCc3ccccc3)ncc2n2ccccc12,-1,-1,-1,0.22,.,.
Cc1sc(NC(=O)C2CCCCC2C(=O)O)c(C(N)=O)c1-c1ccc(C(C)(C)C)cc1 (stereo unspecified),5,30*,8,-0.87,.,.
CCOC(=O)CSc1nnc(CNC(=O)c2ccc(OC)cc2)n1-c1ccc(OC)cc1,-5,-4,-3,1.3,3,-5
C=CCNC(=O)c1ccc2nc(-c3ccccc3)c(-c3ccccc3)nc2c1,5,36*,8,-1.1,.,.
N#C/C(=N\Nc1ccc(Cl)cc1)C(=O)c1ccccc1,-5,79*,7,-2.3,.,.
Cc1nnc(NC(=O)CSc2nnc(Cc3cccn3C)n2-c2cccc(C(F)(F)F)c2)s1,.,2,-6,.,24*,5
CCn1c(SCc2ccc([N+](=O)[O-])cc2)nnc1C(C)NC(=O)c1ccccc1Br (stereo unspecified),-6,2,-3,0.76,.,.
O=C(N1CCOCC1)C1(c2ccccc2)CCCCC1,1,42*,-10,0.13,.,0
COc1ccccc1NC(=O)N(Cc1ccco1)Cc1cc2cc(C)cc(C)c2[nH]c1=O,9,67*,-11,-0.65,10,18
CC1Oc2ccccc2N(Cc2ccccc2Cl)C1=O (stereo unspecified),.,21,4,-1.2,5,61*
CCOC(=O)N1CCC(Nc2c(NCCCOC)c(=O)c2=O)CC1,-5,47*,9,0.97,1,-12
Cc1ccc(CN(c2ccc(C(=O)Nc3ccc4c(c3)OCO4)cc2)S(C)(=O)=O)cc1,3,18,2,-0.39,0,.
COc1ccccc1NC(=O)N(Cc1ccc2c(c1)OCO2)Cc1nc2ccccc2c(=O)[nH]1,-2,-6,24,-4*,-1,-19
N=c1c2c(-c3ccccc3)c(-c3ccccc3)n(Cc3ccccc3)c2ncn1CCO,14,18,23,-1.5,0,.
CCC(=O)NC(=S)Nc1cccc(NC(=O)CC)c1,-4,-1,2,-0.64,.,.
Cc1nn(-c2c(Cl)cc(Cl)cc2Cl)c(=O)c2ccccc12,0,17,-11,-0.49,-5,.
SMILES,FAK blocker,PostGolgi ctrl,PostGolgi yeast,PTK2B oligo ant,Calb biofilm kill,Ecoli tolC
COc1ccc2nc(SCC(=O)N(C)C3CCCCC3)c(C#N)cc2c1,-2,23,12,-2.9,8,63*
COc1ccc(C(=O)Nc2ccc(Cl)cc2C(=O)N2CCCC(C)C2)cc1 (stereo unspecified),1,16,65*,0.36,.,.
CCN(CC)CCCn1c(C)cc2c(c1=O)C(c1cccc(Cl)c1)C(C#N)=C(N)O2 (stereo unspecified),-3,4,1,1.6,7,4
Nc1nc2ccc(OC(F)(F)F)cc2s1,.,.,.,.,0,7
CC(C)(C)n1nc2c(c1NC(=O)COc1ccc(Cl)cc1)CSC2,0,-3,-4,0.52,4,-11
CCn1c(SCC(=O)N2CCCC2)nnc1-c1ccc(S(=O)(=O)N2CCCCCC2)cc1,1,-1,-3,0.13,1,0
CCOc1cc(/C=N/NC(N)=S)cc(Br)c1OCc1ccccc1C,0,67*,3,-0.83,.,.
CC(C)Cn1cnc2c(c(-c3ccccc3)c(-c3ccccc3)n2Cc2ccco2)c1=N,2,62*,83*,0.97,11,.
O=C(CSc1nnc(Cc2cccs2)n1Cc1ccco1)Nc1ccc(Br)cc1,2,15,2,0.6,4,100*
C=CCn1c(=O)/c(=C/c2ccc(Cl)cc2)s/c1=C(/C#N)c1nnc2n1CCCCC2,1,21,-2,-2,11,13
COC(=O)c1ccc(NC(=O)CN2CCN(c3cccc(Cl)c3)CC2)cc1,4,27,3,1.2,-1,75*
COc1ccc(Cc2nnc(NC(=O)c3c(-c4ccccc4)noc3C)s2)cc1OC,.,5,-1,.,0,22
COCCn1c(C23CC4CC(CC(C4)C2)C3)n[nH]c1=S,-1,32*,11,0.69,4,25
O=C(Nc1ccc(F)cc1)N(CCCN1CCOCC1)Cc1cc2cc3c(cc2[nH]c1=O)OCO3,.,2,8,0.36,.,-6
Cc1ccc(Cl)cc1NC(=O)COC(=O)C12CC3CC(CC(C3)C1)C2,0,36*,12,-0.6,4,.
CCn1c(SCC(=O)N2CCc3ccccc32)nc2c(c1=O)SC(C)C2 (stereo unspecified),.,.,.,.,7,-13
NC(=O)c1ccsc1NC(=O)c1ccc(S(=O)(=O)N2CCCCC2)cc1,10,51*,-4,.,12,32
Cc1oc(C(C)(C)C)cc1C(=O)Nc1ccc2c(c1)OCCO2,3,15,1,-0.22,8,80*
Cc1c(NC(=O)CSc2nnc(C(C)Oc3ccc(Cl)cc3)n2-c2ccccc2)c(=O)n(-c2ccccc2)n1C (stereo unspecified),-5,32*,3,-0.13,.,.
Cc1ccc(NC(=O)CCn2cccc2)cc1,-3,20,13,1.1,4,.
COc1cc(OC)cc(-c2cc3nc4c(c(N5CCN(c6cnccn6)CC5)n3n2)CCCC4)c1,.,.,.,.,12,-2
CCOc1cc(C)cc2oc(=O)cc(-c3ccccc3)c12,0,32*,21,-1.8,1,.
COc1ccc(-c2csc(Cc3nnc4n3CCCCC4)n2)cc1,5,-4,13,1.6,1,-2
CCOC(=O)CNC(=O)c1cnn2cccnc12,1,6,4,0.19,10,4
Cc1ccc(-c2nc(-c3cccnc3)no2)cc1,0,29,-11,-0.1,-3,-4
Cc1ccccc1Cn1nnc(-c2cccc(C(=O)O)c2)n1,-4,6,0,0.44,7,1
COc1cc(S(=O)(=O)NC2CCCC2)ccc1F,-1,0,-2,-0.07,4,.
C=CCn1c(-c2ccc(C)cc2)nc2ccccc21,2,18,4,-0.55,9,.
